Calls of active or inactive are those of the source. No cut-off for these calls is given here.
Key:
[1] = molecular target: Putative P2Y purinoceptor 10 (Mus musculus) (UniProt Q8BFU7); assay: (§1) Agonist activity at mouse P2Y10 receptor expressed in HEK293A cells after 1.5 hrs by alkaline phosphatase tagged-TGFalpha shedding assay; assay type: cell-based; conditions: HEK293-A
Summary of the method: (§2)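 Transient transfection of HEK293 cells with AP-TGFα plus the mouse receptor. For GPR34, HEK293A cells also got a chimeric Gαq/i1 subunit; P2Y10 was run in HEK293A and GPR174 in HEK293FT. Cells were seeded 24 h post-transfection in 5 mM HEPES (pH 7.4) HBSS onto serial 3.2-fold compound dilutions (top final 32 μM or lower, limited by mock-cell signal). Ki16425 was present, and incubation ran 1.5 h.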

[2] = molecular target: Putative P2Y purinoceptor 10 (Mus musculus, UniProt Q8BFU7); assay: as §1; assay type: cell-based, HEK293-A; summary of the method: as §2
Putative P2Y purinoceptor 10, sequence (Q8BFU7 whole entry): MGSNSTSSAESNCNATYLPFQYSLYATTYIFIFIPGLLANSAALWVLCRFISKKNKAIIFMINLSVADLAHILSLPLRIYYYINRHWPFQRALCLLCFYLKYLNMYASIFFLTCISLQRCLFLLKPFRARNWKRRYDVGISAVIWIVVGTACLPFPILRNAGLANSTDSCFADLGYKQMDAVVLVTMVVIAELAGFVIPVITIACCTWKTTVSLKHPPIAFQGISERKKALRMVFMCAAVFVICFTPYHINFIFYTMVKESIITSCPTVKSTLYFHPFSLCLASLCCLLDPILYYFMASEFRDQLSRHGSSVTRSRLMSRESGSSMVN

[3] = molecular target: Probable G-protein coupled receptor 34 (Mus musculus) (UniProt Q9R1K6); assay: (§3) Agonist activity at mouse GPR34 expressed in HEK293A cells cotransfected with chimeric Galphaq/il after 1.5 hrs by alkaline phosphatase tagged-TGFalpha shedding assay; assay type: cell-based; conditions: HEK293-A
Probable G-protein coupled receptor 34 (Mus musculus), sequence (Q9R1K6 whole entry): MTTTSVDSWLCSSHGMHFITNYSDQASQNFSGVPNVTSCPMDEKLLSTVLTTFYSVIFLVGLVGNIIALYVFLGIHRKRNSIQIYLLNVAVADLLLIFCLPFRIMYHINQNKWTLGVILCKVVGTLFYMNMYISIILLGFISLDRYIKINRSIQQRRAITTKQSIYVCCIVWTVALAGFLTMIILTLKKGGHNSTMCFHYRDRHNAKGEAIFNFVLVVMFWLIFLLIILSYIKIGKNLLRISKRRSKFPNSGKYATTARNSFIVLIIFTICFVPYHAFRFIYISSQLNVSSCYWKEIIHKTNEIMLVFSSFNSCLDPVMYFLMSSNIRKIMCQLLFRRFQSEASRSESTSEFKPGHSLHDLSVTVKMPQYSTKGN

[4] = molecular target: Probable G-protein coupled receptor 34 (Mus musculus, UniProt Q9R1K6); assay: as §3; assay type: cell-based, HEK293-A
Probable G-protein coupled receptor 34, sequence (Q9R1K6 whole entry): as above

[5] = molecular target: Probable G-protein coupled receptor 174 (Mus musculus) (UniProt Q3U507); assay: Agonist activity at mouse GPR174 expressed in HEK293FT cells after 1.5 hrs by alkaline phosphatase tagged-TGFalpha shedding assay; assay type: cell-based; summary of the method: as §2
Probable G-protein coupled receptor 174 (Mus musculus), sequence (Q3U507 whole entry): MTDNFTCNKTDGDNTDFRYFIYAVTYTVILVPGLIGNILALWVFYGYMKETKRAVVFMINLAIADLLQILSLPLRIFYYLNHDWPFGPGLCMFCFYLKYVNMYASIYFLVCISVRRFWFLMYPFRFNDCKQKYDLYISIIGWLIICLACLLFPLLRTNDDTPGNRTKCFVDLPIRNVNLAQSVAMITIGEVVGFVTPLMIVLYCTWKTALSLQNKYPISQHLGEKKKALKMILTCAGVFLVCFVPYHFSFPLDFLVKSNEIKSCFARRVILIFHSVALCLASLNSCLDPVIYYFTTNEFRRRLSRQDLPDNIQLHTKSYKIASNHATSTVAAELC

[6] = molecular target: Putative P2Y purinoceptor 10 (Mus musculus) (UniProt Q8BFU7); assay: Intrinsic activity at mouse P2Y10 receptor expressed in HEK293A cells after 1.5 hrs by alkaline phosphatase tagged-TGFalpha shedding assay relative to diF-C3-ph-o-O-C11; assay type: cell-based; conditions: HEK293-A
Summary of the method: (§4)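 It is a dimensionless estimate of agonist activity. The GPR34 assay used HEK293A cells with chimeric Gαq/i1 and a 1.5 h incubation; the P2Y10 assay used HEK293A cells.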

[7] = molecular target: Probable G-protein coupled receptor 34 (Mus musculus) (UniProt Q9R1K6); assay: Intrinsic activity at mouse GPR34 expressed in HEK293A cells cotransfected with chimeric Galphaq/il after 1.5 hrs by alkaline phosphatase tagged-TGFalpha shedding assay relative to O-(Hydroxy(((2R,3R)-2-(((3-(2-((3-phenoxybenzyl)oxy)phenyl)-propanoyl)oxy)methyl)tetrahydro-2H-pyran-3-yl)oxy)phosphoryl)-L-serine; assay type: cell-based; conditions: HEK293-A; summary of the method: as §4

Putative P2Y purinoceptor 10 (Mus musculus), sequence (Q8BFU7 whole entry): as the sequence (Q8BFU7 whole entry) above

Structure (SMILES)	Emax [1]	EC50 ([2]; read-out: EC50) [nM]	Emax [3]	EC50 ([4]; read-out: EC50) [nM]	Activity [5]	Intrinsic activity [6]	Intrinsic activity [7]	EC50 ([4]; hek293-a)	EC50 ([2]; hek293-a)	pEC50 [3]
CCCCCCCCCCCOc1ccccc1CCC(=O)OC[C@H]1OCCC[C@@H]1OP(=O)(O)OC[C@H](N)C(=O)O	7.5%	610	5.3%	640	inactive	0.002	0.082			
CCCCCCCC/C=C\CCCCCCCC(=O)OC[C@@H]1OCC=C[C@@H]1OP(=O)(O)OC[C@@H](N)C(=O)O (single isomer, unassigned)	inactive	> 1000	inactive	> 1000		inactive	inactive			
CCCCCCCCCCCOc1ccccc1CCC(=O)O[C@@H]1CCCO[C@@H]1COP(=O)(O)OCC(N)C(=O)O (single isomer, unassigned)	inactive	> 1000	inactive	> 1000	inactive	inactive	inactive			
N[C@@H](COP(=O)(O)O[C@@H]1CCCO[C@@H]1COC(=O)CCc1ccc(OCc2cccc(Oc3ccccc3)c2)cc1)C(=O)O	inactive	> 1000				inactive		Not Active		
CCCCCCCC/C=C\CCCCCCCC(=O)O[C@@H]1C=CCO[C@@H]1COP(=O)(O)OC[C@H](N)C(=O)O	inactive	> 1000		560		inactive				
CCCCCCCCCCCOc1ccccc1CCC(=O)OC[C@H]1OCCC[C@H]1OP(=O)(O)OC[C@H](N)C(=O)O	10.6%	470	5.2%	110	inactive	0.0038	0.41			
N[C@@H](COP(=O)(O)O[C@H]1C=CCO[C@@H]1COC(=O)CCc1ccccc1OCc1cccc(Oc2ccccc2)c1)C(=O)O	11.5%	330	11.7%	460		0.0053	0.25			
N[C@@H](COP(=O)(O)OC[C@H]1OCCC[C@H]1OC(=O)CCc1ccc(OCc2cccc(Oc3ccccc3)c2)cc1)C(=O)O	inactive	> 1000	inactive	> 1000		inactive	inactive			
N[C@@H](COP(=O)(O)OC[C@H]1OCC=C[C@@H]1OC(=O)CCc1ccccc1OCc1cccc(Oc2ccccc2)c1)C(=O)O	inactive	> 1000	inactive	> 1000		inactive	inactive			
CCCCCCCCCCCOc1ccccc1CCC(=O)O[C@@H]1C=CCO[C@@H]1COP(=O)(O)OCC(N)C(=O)O (single isomer, unassigned)	inactive	> 1000	inactive	> 1000		inactive	inactive			
CCCCCCCC/C=C\CCCCCCCC(=O)OC[C@@H]1OCC=C[C@H]1OP(=O)(O)OC[C@@H](N)C(=O)O (single isomer, unassigned)	11.5%	450	inactive	> 1000		0.004	inactive			
CCCCCCCC/C=C\CCCCCCCC(=O)OC[C@@H]1OCCC[C@@H]1OP(=O)(O)OC[C@@H](N)C(=O)O (single isomer, unassigned)			11.1%	210	inactive		0.53		Not Active	
N[C@@H](COP(=O)(O)OC[C@H]1OCCC[C@@H]1OC(=O)CCc1ccccc1OCc1cccc(Oc2ccccc2)c1)C(=O)O	inactive	> 1000	inactive	> 1000	inactive	inactive	inactive			
N[C@@H](COP(=O)(O)OC[C@H]1OCC=C[C@H]1OC(=O)CCc1ccccc1OCc1cccc(Oc2ccccc2)c1)C(=O)O	inactive	> 1000	16.5%	180		inactive	0.86			
N[C@@H](COP(=O)(O)O[C@@H]1C=CCO[C@@H]1COC(=O)CCc1ccccc1OCc1cccc(Oc2ccccc2)c1)C(=O)O	inactive	> 1000	12.4%	600		inactive	0.2			
CCCCCCCC/C=C\CCCCCCCC(=O)O[C@@H]1CCCO[C@@H]1COP(=O)(O)OC[C@H](N)C(=O)O		> 1000		> 1000	inactive					
CCCCCCCCCCCOc1ccccc1CCC(=O)O[C@H]1C=CCO[C@@H]1COP(=O)(O)OCC(N)C(=O)O (single isomer, unassigned)	inactive	> 1000	inactive			inactive	inactive	Not Active		inactive
CCCCCCCCCCCOc1ccccc1CCC(=O)O[C@H]1CCCO[C@@H]1COP(=O)(O)OCC(N)C(=O)O (single isomer, unassigned)	7.2%	290	< 3%		inactive	0.0098	inactive	Not Active		inactive
N[C@@H](COP(=O)(O)O[C@@H]1CCCO[C@@H]1COC(=O)CCc1cccc(OCc2cccc(Oc3ccccc3)c2)c1)C(=O)O	inactive	> 1000	inactive	> 1000		inactive	inactive			
CCCCCCCC/C=C\CCCCCCCC(=O)O[C@H]1CCCO[C@@H]1COP(=O)(O)OC[C@H](N)C(=O)O					inactive			Not Active	Not Active	
CCCCCCCC/C=C\CCCCCCCC(=O)O[C@H]1C=CCO[C@@H]1COP(=O)(O)OC[C@H](N)C(=O)O	inactive	> 1000				inactive		Not Active		
CCCCCCCC/C=C\CCCCCCCC(=O)OC[C@@H]1OCCC[C@H]1OP(=O)(O)OC[C@@H](N)C(=O)O (single isomer, unassigned)		450	8.7%	100	inactive		1.03			
N[C@@H](COP(=O)(O)O[C@H]1CCCO[C@@H]1COC(=O)CCc1ccccc1OCc1cccc(Oc2ccccc2)c1)C(=O)O	inactive	> 1000	9.8%	340	inactive	inactive	0.24			
N[C@@H](COP(=O)(O)OC[C@H]1OCCC[C@H]1OC(=O)CCc1cccc(OCc2cccc(Oc3ccccc3)c2)c1)C(=O)O	inactive	> 1000				inactive		Not Active		

From ChEMBL document CHEMBL3813596, “Conformational Constraint of the Glycerol Moiety of Lysophosphatidylserine Affords Compounds with Receptor Subtype Selectivity” (J Med Chem, 2016)
